Results taken from ChEMBL document CHEMBL3102834, “Discovery of 5-substituted pyrrolo[2,3-d]pyrimidine antifolates as dual-acting inhibitors of glycinamide ribonucleotide formyltransferase and 5-aminoimidazole-4-carboxamide ribonucleotide formyltransferase in de novo purine nucleotide biosynthesis: implications of inhibiting …” (J Med Chem, 2013).
The source made the active and inactive calls. The calls are words filed in the database; no cut-off is given here.

Legend:
[1] = Cytotoxicity against chinese hamster R2(VC) cells after 96 hrs by CellTitre-Blue fluorescence assay; type: functional, cell-based; conditions: Cricetulus griseus
How it was run: (§1)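 CHO sublines were grown in FF-RPMI/DFBS; transfectants were maintained with G418. Cells were exposed to antifolate (0–1 μM) for 96 h at 37 °C with 2 nM LCV (RT16) or 25 nM LCV (R2/PCFT4). PC43-10 cells were grown in standard RPMI1640/DFBS instead. FRα specificity was tested by adding 200 nM folic acid. Viable cells were read by CellTiter-Blue fluorescence (ex 560/em 590), and IC50 was taken from dose–response curves; means of 3–10 experiments.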

[2] = Cytotoxicity against chinese hamster PC43-10 cells expressing human RFC after 96 hrs by CellTitre-Blue fluorescence assay; type: functional, cell-based; conditions: Cricetulus griseus, PC43-10, 96 h; how it was run: as §1
R2 [3] = test: Cytotoxicity against chinese hamster R2 cells after 96 hrs by CellTitre-Blue fluorescence assay; conditions: Cricetulus griseus, R2, 96 h
R2 [4] = test: Cytotoxicity against chinese hamster R2 cells expressing human PCFT4 after 96 hrs by CellTitre-Blue fluorescence assay; type: functional, cell-based, Cricetulus griseus; conditions: R2, 96 h
[5] = target: Folate receptor alpha (Homo sapiens) (UniProt P15328); test: Displacement of [3H]folic acid from human FRalpha expressed in chinese hamster RT16 cells after 15 mins by scintillation counting analysis; type: cell-based
Folate receptor alpha (Homo sapiens), sequence (P15328 25-234 limits assumed): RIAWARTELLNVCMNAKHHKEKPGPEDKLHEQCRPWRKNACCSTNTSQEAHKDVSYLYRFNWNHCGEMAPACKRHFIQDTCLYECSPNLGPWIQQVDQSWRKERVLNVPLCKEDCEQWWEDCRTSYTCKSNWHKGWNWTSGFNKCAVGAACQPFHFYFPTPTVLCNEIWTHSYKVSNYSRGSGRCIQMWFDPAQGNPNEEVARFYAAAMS
How it was run: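 FRα-expressing RT16 CHO cells (~1.5 × 10^6) were grown as monolayers. Bound folates were stripped with ice-cold acetate buffer (pH 3.5), then neutralised with HEPES-buffered saline (pH 7.4). Cells were then competed with [3H]folic acid against graded unlabelled ligand. Bound label read by scintillation, normalised to Folin-phenol protein (pmol/mg). Relative affinity = inverse molar ratio for 50% displacement, folic acid set at 1. Three experiments.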

KB [6] = test: Cell cycle arrest in human KB cells assessed as accumulation at G2/M phase at 1 uM after 96 hrs by propidium iodide staining-based flow cytometry (reference value: 13.2%); type: functional
KB [7] = test: Cell cycle arrest in human KB cells assessed as accumulation at S phase at 1 uM after 96 hrs by propidium iodide staining-based flow cytometry (reference value: 15.9%); type: functional
KB [8] = test: Cell cycle arrest in human KB cells assessed as accumulation at G1/G0 phase at 1 uM after 96 hrs by propidium iodide staining-based flow cytometry (reference value: 67.4%); type: functional
KB [9] = test: Cell cycle arrest in human KB cells assessed as accumulation at sub-G1 phase at 1 uM after 96 hrs by propidium iodide staining-based flow cytometry (reference value: 3.5%); type: functional
[10] = target: T1, Reduced folate transporter (Homo sapiens) (UniProt P41440); test: Inhibition of human RFC expressed in chinese hamster PC43-10 cells assessed as reduction of [3H]MTX uptake at 10 uM after 48 hrs by scintillation counting analysis relative to control; type: cell-based
T1 sequence (whole entry): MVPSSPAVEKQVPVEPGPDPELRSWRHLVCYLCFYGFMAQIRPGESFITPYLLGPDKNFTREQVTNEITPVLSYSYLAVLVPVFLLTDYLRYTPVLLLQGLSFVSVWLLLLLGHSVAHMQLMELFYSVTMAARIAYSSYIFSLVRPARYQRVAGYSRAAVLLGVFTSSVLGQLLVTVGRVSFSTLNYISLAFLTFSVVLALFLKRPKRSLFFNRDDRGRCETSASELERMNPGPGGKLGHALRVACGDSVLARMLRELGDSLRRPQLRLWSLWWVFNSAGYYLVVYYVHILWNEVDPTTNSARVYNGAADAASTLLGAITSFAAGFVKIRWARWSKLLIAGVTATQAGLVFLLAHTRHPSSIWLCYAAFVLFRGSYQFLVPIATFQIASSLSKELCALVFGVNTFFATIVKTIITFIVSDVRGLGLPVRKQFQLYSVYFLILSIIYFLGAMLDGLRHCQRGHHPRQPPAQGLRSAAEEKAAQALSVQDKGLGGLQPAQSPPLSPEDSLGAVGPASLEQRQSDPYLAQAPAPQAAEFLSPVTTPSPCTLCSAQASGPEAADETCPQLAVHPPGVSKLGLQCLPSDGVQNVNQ
How it was run: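 PC43-10 CHO cells expressing human RFC (~1.5 × 10^6) were seeded 48 h before assay. Uptake of 0.5 μM [3H]MTX was run in Hank's balanced salts for 2 min at 37 °C, with or without 10 μM unlabelled inhibitor, and stopped with ice-cold PBS. Cells were dissolved in 0.5 N NaOH, counted by scintillation and normalised to Folin-phenol protein (pmol/mg). RFC-null R2 cells gave baseline. Three experiments.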

[11] = (§2) Inhibition of GARFTase in human KB cells assessed as incorporation of [14C]-glycine into [14C]-formyl GAR incubated 30 mins prior to [14C]-glycine addition measured after 16 hrs by radiometric assay in presence of azaserin; type: cell-based
How it was run: (§3)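 KB cells were preincubated 1 h in folate- and glutamine-free medium with 2 nM LCV and a range of drug concentrations. Azaserine (4 μM final) was added for 30 min, then 2 mM glutamine and [14C(U)]glycine (0.1 mCi/L) for 16 h at 37 °C. TCA extracts were ether-washed and run on AG1×8 anion exchange. [14C]formyl GAR was measured per mg protein, and IC50 was set against DMSO controls; three experiments.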

KB [12] = test: as §2; type: cell-based; how it was run: as §3
KB [13] = test: Induction of apoptosis in human KB cells assessed as viable cells at 1 uM after 96 hrs by Annexin V-FITC/7-AAD staining-based flow cytometry (RVB = 89.6%); type: functional; conditions: read-out: Activity
KB [14] = test: Induction of apoptosis in human KB cells assessed as necrotic cells at 1 uM after 96 hrs by Annexin V-FITC/7-AAD staining-based flow cytometry (RVB = 7.80%); type: functional
KB [15] = test: Induction of apoptosis in human KB cells assessed as late apoptotic cells at 1 uM after 96 hrs by Annexin V-FITC/7-AAD staining-based flow cytometry (reference value: 2.09%); type: functional
KB [16] = test: Induction of apoptosis in human KB cells assessed as early apoptotic cells at 1 uM after 96 hrs by Annexin V-FITC/7-AAD staining-based flow cytometry (reference value: 0.485%); type: functional
KB [17] = test: Cytotoxicity against human KB cells expressing human RFC/FRalpha/PCFT after 96 hrs by CellTitre-Blue fluorescence assay in presence of AICA; type: functional, cell-based
How it was run: (§4)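 KB cells were grown in FF-RPMI with DFBS and 2 nM LCV, exposed to antifolate (0–1 μM) for 96 h at 37 °C, and read by CellTiter-Blue fluorescence. IC50 was taken from dose–response curves relative to untreated cells. Protection arms added adenosine 60 μM, thymidine 10 μM, AICA 320 μM, or folic acid 200 nM. Means of 3–10 experiments.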

KB [18] = test: Cytotoxicity against human KB cells expressing human RFC/FRalpha/PCFT after 96 hrs by CellTitre-Blue fluorescence assay in presence of adenosine; type: functional, cell-based; how it was run: as §4
KB [19] = test: Cytotoxicity against human KB cells expressing human RFC/FRalpha/PCFT after 96 hrs by CellTitre-Blue fluorescence assay in presence of thymidine; type: functional, cell-based; how it was run: as §4
[20] = Cytotoxicity against chinese hamster RT16 cells expressing human FRalpha after 96 hrs by CellTitre-Blue fluorescence assay in presence of folic acid; type: functional, cell-based; conditions: Cricetulus griseus, RT16, 96 h; how it was run: as §1
KB [21] = test: Cytotoxicity against human KB cells expressing human RFC/FRalpha/PCFT assessed as depletion of ATP pools at 1 uM after 24 hrs by ion-pair HPLC analysis; type: functional
How it was run: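 KB cells in FF-RPMI/10% DFBS with 2 mM glutamine and 2 nM LCV were exposed to 1 μM drug for 24 h. They were trypsinized and washed, and nucleotides were extracted. ATP was quantified by reversed-phase ion-pair HPLC on a C18 column. Results are means ± standard errors.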

KB [22] = test: Cytotoxicity against human KB cells expressing human RFC/FRalpha/PCFT after 96 hrs by CellTitre-Blue fluorescence assay in presence of thymidine/adenosine; type: functional, cell-based; how it was run: as §4
KB [23] = test: Cytotoxicity against human KB cells expressing human RFC/FRalpha/PCFT after 96 hrs by CellTitre-Blue fluorescence assay in presence of adenosine/AICA/thymidine; type: functional, cell-based; how it was run: as §4
KB [24] = test: Cytotoxicity against human KB cells expressing human RFC/FRalpha/PCFT after 96 hrs by CellTitre-Blue fluorescence assay in presence of folic acid; type: functional, cell-based; how it was run: as §4
KB [25] = test: Cytotoxicity against human KB cells expressing human RFC/FRalpha/PCFT after 96 hrs by CellTitre-Blue fluorescence assay; type: functional, cell-based; how it was run: as §4
[26] = Cytotoxicity against chinese hamster RT16 cells expressing human FRalpha after 96 hrs by CellTitre-Blue fluorescence assay; type: functional, cell-based; conditions: Cricetulus griseus, RT16, 96 h; how it was run: as §1
KB [27] = test: Cell cycle arrest in human KB cells assessed as accumulation at G1/G0 phase at 1 uM after 48 hrs by propidium iodide staining-based flow cytometry relative to control; type: functional

## Nc1nc2[nH]c(CCCc3ccc(C(=O)N[C@@H](CCC(=O)O)C(=O)O)cc3)cc2c(=O)[nH]1
[1]
  IC50: > 1000 nM
[2]
  IC50: 649 nM
R2 [3]
  IC50: > 1000 nM

## Nc1nc2[nH]c(CCCCCCc3ccc(C(=O)N[C@@H](CCC(=O)O)C(=O)O)cc3)cc2c(=O)[nH]1
[1]
  IC50: > 1000 nM
R2 [4]
  IC50: > 1000 nM

## CN(Cc1cnc2nc(N)nc(N)c2n1)c1ccc(C(=O)N[C@@H](CCC(=O)O)C(=O)O)cc1 [METHOTREXATE]
[5]
  inhibition: inactive
[1]
  IC50: > 1000 nM

## Nc1nc2c(c(=O)[nH]1)C[C@@H](CCc1ccc(C(=O)N[C@@H](CCC(=O)O)C(=O)O)cc1)CN2 [LOMETREXOL]
[1]
  IC50: > 1000 nM

## Nc1nc2[nH]c(CCCCc3ccc(C(=O)N[C@@H](CCC(=O)O)C(=O)O)cc3)cc2c(=O)[nH]1
KB [6]
  Activity: 1.2%
KB [7]
  Activity: 31.4%
KB [8]
  Activity: 22.3%
KB [9]
  Activity: 45.1%
[5]
  Activity: Active
[10]
  inhibition: < 25%
[1]
  IC50: > 1000 nM
[11]
  IC50: 5.71 nM
KB [12]
  inhibition: Dose-dependent effect
KB [13]
  viability at 1 µM: 35%
KB [14]
  Activity: 0.748%
KB [15]
  Activity: 28.8%
KB [16]
  Activity: 35.5%

## Nc1nc2[nH]cc(CCCCCc3ccc(C(=O)N[C@@H](CCC(=O)O)C(=O)O)cc3)c2c(=O)[nH]1
KB [17]
  Activity: inactive
KB [18]
  Activity: inactive
KB [19]
  Activity: Active
[1]
  IC50: > 1000 nM
R2 [4]
  IC50: > 1000 nM
[20]
  IC50: > 1000 nM
R2 [3]
  IC50: > 1000 nM

## Nc1nc2[nH]cc(CCc3ccc(C(=O)N[C@@H](CCC(=O)O)C(=O)O)cc3)c2c(=O)[nH]1 [PEMETREXED]
KB [6]
  Activity: 7.5%
KB [7]
  Activity: 27.5%
KB [8]
  Activity: 47.8%
KB [9]
  Activity: 17.3%
KB [21]
  inhibition at 1 µM: 60%
KB [22]
  Activity: inactive
KB [23]
  Activity: Active
KB [24]
  IC50: 690 nM
KB [25]
  IC50: 9.94 nM
[1]
  IC50: > 1000 nM
[26]
  IC50: 18.2 nM
[20]
  IC50: > 1000 nM
[2]
  IC50: 30.6 nM
KB [27]
  Activity: Active
[11]
  IC50: 11.7 nM
KB [12]
  inhibition: Dose-dependent effect
KB [13]
  viability at 1 µM: 64.6%
KB [14]
  Activity: 0.271%
KB [15]
  Activity: 4.56%
KB [16]
  Activity: 30.6%
R2 [3]
  IC50: > 1000 nM
